# Results taken from ChEMBL document CHEMBL1158358, “Synthesis, antimicrobial and cytotoxic activities of some 5-arylidene-4-thioxo-thiazolidine-2-ones” (Eur J Med Chem, 2009).
# Key:
# Assay type in all cases: functional
# Staphylococcus aureus [1] = test: Antimicrobial activity against multidrug-resistant Staphylococcus aureus H.C. 21141 isolate after 20 hrs by twofold serial dilution technique; conditions: H.C. 21141, 20 h
# Summary of the method: (§1)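 Twofold serial dilution MIC in agar plates against Gram-positive strains and multidrug-resistant clinical isolates. Inoculum applied was 10⁵ CFU/plate. Plates with culture medium plus DMSO served as negative control. MIC was read after incubation at 35 °C for 20 h.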
# Bacillus subtilis [2] = test: Antimicrobial activity against Bacillus subtilis UFPEDA 16 after 20 hrs by twofold serial dilution technique; conditions: UFPEDA 16, 20 h
# Summary of the method: (§2)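 MIC was determined by twofold serial dilution. Bacteria were tested in plates at 10⁵ CFU/plate and read after 20 h. C. albicans was tested in tubes at 10³ CFU/tube and read after 48 h. All incubations were at 35 °C. Medium plus DMSO served as the negative control.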
# Staphylococcus aureus [3] = test: Antimicrobial activity against multidrug-resistant Staphylococcus aureus H.C. 20981 isolate after 20 hrs by twofold serial dilution technique; conditions: H.C. 20981, 20 h; summary of the method: as §1
# Serratia marcescens = test: Antimicrobial activity against Serratia marcescens UFPEDA 398 at 300 ug/disk after 24 hrs by disk diffusion method; conditions: UFPEDA 398, 24 h, read-out: IZ
# Summary of the method: (§3)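 Preliminary screen by disk diffusion. Paper disks (6 mm) holding 300 µg of compound were placed on agar plates inoculated with a standardized microbial suspension. DMSO-only disks served as negative controls. A mean inhibition zone below 7 mm was scored as no sensitivity. Values are means, n = 3.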
# Micrococcus luteus [4] = test: Antimicrobial activity against Micrococcus luteus UFPEDA 06 after 20 hrs by twofold serial dilution technique; conditions: UFPEDA 06, 20 h; summary of the method: as §2
# Enterococcus faecalis [5] = test: Antimicrobial activity against Enterococcus faecalis UFPEDA 138 at 300 ug/disk after 24 hrs by disk diffusion method; conditions: UFPEDA 138, 24 h, read-out: IZ; summary of the method: as §3
# Enterococcus faecalis [6] = test: Antimicrobial activity against multidrug-resistant Enterococcus faecalis H.C. 21752 isolate after 20 hrs by twofold serial dilution technique; conditions: H.C. 21752, 20 h; summary of the method: as §1
# NCI-H292 [7] = test: Cytotoxicity against human NCI-H292 cells at 2.5 ug/mL after 72 hrs by MTT assay; conditions: NCI-H292, 72 h, read-out: GI
# Summary of the method: (§4)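 MTT antiproliferative assay. Cells were diluted to 10⁵ cells/mL in 96-well plates and preincubated for 24 h at 37 °C in humid 5% CO₂. Compounds or vincristine (reference) were then added. Formazan was dissolved and OD read at 540 nm, compared with medium-only control cells. Run in triplicate.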
# Bacillus subtilis [8] = test: Antimicrobial activity against Bacillus subtilis UFPEDA 16 at 300 ug/disk after 24 hrs by disk diffusion method; conditions: UFPEDA 16, 24 h, read-out: IZ; summary of the method: as §3
# Candida albicans [9] = test: Antimicrobial activity against Candida albicans UFPEDA 1007 at 300 ug/disk after 48 hrs by disk diffusion method; conditions: UFPEDA 1007, 48 h, read-out: IZ; summary of the method: as §3
# NCI-H292 [10] = test: Cytotoxicity against human NCI-H292 cells at 10 ug/mL after 72 hrs by MTT assay; conditions: NCI-H292, 72 h, read-out: GI; summary of the method: as §4
# Enterococcus faecalis [11] = test: Antimicrobial activity against Enterococcus faecalis UFPEDA 138 after 20 hrs by twofold serial dilution technique; conditions: UFPEDA 138, 20 h; summary of the method: as §2
# Pseudomonas aeruginosa = test: Antimicrobial activity against Pseudomonas aeruginosa UFPEDA 39 at 300 ug/disk after 24 hrs by disk diffusion method; conditions: UFPEDA 39, 24 h, read-out: IZ; summary of the method: as §3
# Enterococcus faecalis [12] = test: Antimicrobial activity against multidrug-resistant Enterococcus faecalis H.C. 21944 isolate after 20 hrs by twofold serial dilution technique; conditions: H.C. 21944, 20 h; summary of the method: as §1
# NCI-H292 [13] = test: Cytotoxicity against human NCI-H292 cells at 1.25 ug/mL after 72 hrs by MTT assay; conditions: NCI-H292, 72 h, read-out: GI; summary of the method: as §4
# Micrococcus luteus [14] = test: Antimicrobial activity against Micrococcus luteus UFPEDA 06 at 300 ug/disk after 24 hrs by disk diffusion method; conditions: UFPEDA 06, 24 h, read-out: IZ; summary of the method: as §3
# [15] = system: Mycolicibacterium smegmatis; test: Antimicrobial activity against Mycobacterium smegmatis UFPEDA 71 after 20 hrs by twofold serial dilution technique; conditions: UFPEDA 71, 20 h; summary of the method: as §2
# HEp-2 [16] = test: Cytotoxicity against human Hep2 cells at 1.25 ug/mL after 72 hrs by MTT assay; conditions: HEp-2, 72 h, read-out: GI; summary of the method: as §4
# Staphylococcus [17] = test: Antimicrobial activity against coagulase-negative Staphylococcus H.A.M. 338 isolate after 20 hrs by twofold serial dilution technique; conditions: H.A.M. 338, 20 h; summary of the method: as §2
# [18] = system: Mycolicibacterium smegmatis; test: Antimicrobial activity against Mycobacterium smegmatis UFPEDA 71 at 300 ug/disk after 24 hrs by disk diffusion method; conditions: UFPEDA 71, 24 h, read-out: IZ; summary of the method: as §3
# Staphylococcus aureus [19] = test: Antimicrobial activity against Staphylococcus aureus UFPEDA 01 after 20 hrs by twofold serial dilution technique; conditions: UFPEDA 01, 20 h; summary of the method: as §1
# Staphylococcus aureus [20] = test: Antimicrobial activity against Staphylococcus aureus UFPEDA 01 at 300 ug/disk after 24 hrs by disk diffusion method; conditions: UFPEDA 01, 24 h, read-out: IZ; summary of the method: as §3
# Staphylococcus aureus [21] = test: Antimicrobial activity against multidrug-resistant Staphylococcus aureus H.C. 20489 isolate after 20 hrs by twofold serial dilution technique; conditions: H.C. 20489, 20 h; summary of the method: as §1
# HEp-2 [22] = test: Cytotoxicity against human Hep2 cells at 5 ug/mL after 72 hrs by MTT assay; conditions: HEp-2, 72 h, read-out: GI; summary of the method: as §4
# HEp-2 [23] = test: Cytotoxicity against human Hep2 cells at 2.5 ug/mL after 72 hrs by MTT assay; conditions: HEp-2, 72 h, read-out: GI; summary of the method: as §4
# Escherichia coli = test: Antimicrobial activity against Escherichia coli UFPEDA 224 at 300 ug/disk after 24 hrs by disk diffusion method; conditions: UFPEDA 224, 24 h, read-out: IZ; summary of the method: as §3
# Staphylococcus aureus [24] = test: Antimicrobial activity against multidrug-resistant Staphylococcus aureus H.C. 21036 isolate after 20 hrs by twofold serial dilution technique; conditions: H.C. 21036, 20 h; summary of the method: as §1
# Staphylococcus aureus [25] = test: Antimicrobial activity against multidrug-resistant Staphylococcus aureus H.C. 20905 isolate after 20 hrs by twofold serial dilution technique; conditions: H.C. 20905, 20 h; summary of the method: as §1
# Enterococcus faecalis [26] = test: Antimicrobial activity against multidrug-resistant Enterococcus faecalis H.C. 24708 isolate after 20 hrs by twofold serial dilution technique; conditions: H.C. 24708, 20 h; summary of the method: as §1
# HEp-2 [27] = test: Cytotoxicity against human Hep2 cells at 10 ug/mL after 72 hrs by MTT assay; conditions: HEp-2, 72 h, read-out: GI; summary of the method: as §4
# Candida albicans [28] = test: Antimicrobial activity against Candida albicans UFPEDA 1007 after 48 hrs by twofold serial dilution technique; conditions: UFPEDA 1007, 48 h; summary of the method: as §2
# NCI-H292 [29] = test: Cytotoxicity against human NCI-H292 cells at 5 ug/mL after 72 hrs by MTT assay; conditions: NCI-H292, 72 h, read-out: GI; summary of the method: as §4
# Enterococcus faecalis [30] = test: Antimicrobial activity against multidrug-resistant Enterococcus faecalis H.C. 24962 isolate after 20 hrs by twofold serial dilution technique; conditions: H.C. 24962, 20 h; summary of the method: as §1
# Staphylococcus aureus [31] = test: Antimicrobial activity against multidrug-resistant Staphylococcus aureus H.C. 20794 isolate after 20 hrs by twofold serial dilution technique; conditions: H.C. 20794, 20 h; summary of the method: as §1
# Staphylococcus [32] = test: Antimicrobial activity against coagulase-negative Staphylococcus H.A.M. 278 isolate after 20 hrs by twofold serial dilution technique; conditions: H.A.M. 278, 20 h; summary of the method: as §2
SMILES,MIC (Staphylococcus aureus [1]) [µg/mL],MIC (Bacillus subtilis [2]) [µg/mL],MIC (Staphylococcus aureus [3]) [µg/mL],zone of inhibition at 300 µg/disc (Serratia marcescens) [mm],MIC (Micrococcus luteus [4]) [µg/mL],zone of inhibition at 300 µg/disc (Enterococcus faecalis [5]) [mm],MIC (Enterococcus faecalis [6]) [µg/mL],inhibition of growth at 2.5 µg/mL (NCI-H292 [7]) [%],zone of inhibition at 300 µg/disc (Bacillus subtilis [8]) [mm],zone of inhibition at 300 µg/disc (Candida albicans [9]) [mm],inhibition of growth at 10 µg/mL (NCI-H292 [10]) [%],MIC (Enterococcus faecalis [11]) [µg/mL],zone of inhibition at 300 µg/disc (Pseudomonas aeruginosa) [mm],MIC (Enterococcus faecalis [12]) [µg/mL],inhibition of growth at 1.25 µg/mL (NCI-H292 [13]) [%],zone of inhibition at 300 µg/disc (Micrococcus luteus [14]) [mm],MIC [15] [µg/mL],inhibition of growth at 1.25 µg/mL (HEp-2 [16]) [%],MIC (Staphylococcus [17]) [µg/mL],zone of inhibition at 300 µg/disc [18] [mm],further results
O=C1NC(=S)/C(=C/c2ccccc2Cl)S1,8,16,4,< 7,16,16,16,19.9,17,12,45,16,< 7,32,10.6,18,16,-11.3,8,20,MIC (Staphylococcus aureus [19]): 4 µg/mL; zone of inhibition at 300 µg/disc (Staphylococcus aureus [20]): 25 mm; MIC (Staphylococcus aureus [21]): 2 µg/mL; inhibition of growth at 5 µg/mL (HEp-2 [22]): 5.97%; inhibition of growth at 2.5 µg/mL (HEp-2 [23]): -11.5%; zone of inhibition at 300 µg/disc (Escherichia coli): < 7 mm; MIC (Staphylococcus aureus [24]): 2 µg/mL; MIC (Staphylococcus aureus [25]): 2 µg/mL; MIC (Enterococcus faecalis [26]): 16 µg/mL; inhibition of growth at 10 µg/mL (HEp-2 [27]): 21.1%; MIC (Candida albicans [28]): 32 µg/mL; inhibition of growth at 5 µg/mL (NCI-H292 [29]): 34.2%; MIC (Enterococcus faecalis [30]): 32 µg/mL; MIC (Staphylococcus aureus [31]): 2 µg/mL; MIC (Staphylococcus [32]): 32 µg/mL
O=C1NC(=S)/C(=C/c2ccccc2Br)S1,16,8,4,< 7,16,19,8,16.2,19,13,36.9,32,< 7,16,13.3,18,32,3.14,16,21,MIC (Staphylococcus aureus [19]): 4 µg/mL; zone of inhibition at 300 µg/disc (Staphylococcus aureus [20]): 25 mm; MIC (Staphylococcus aureus [21]): 4 µg/mL; inhibition of growth at 5 µg/mL (HEp-2 [22]): 16.2%; inhibition of growth at 2.5 µg/mL (HEp-2 [23]): 10.3%; zone of inhibition at 300 µg/disc (Escherichia coli): < 7 mm; MIC (Staphylococcus aureus [24]): 4 µg/mL; MIC (Staphylococcus aureus [25]): 4 µg/mL; MIC (Enterococcus faecalis [26]): 16 µg/mL; inhibition of growth at 10 µg/mL (HEp-2 [27]): 21.2%; MIC (Candida albicans [28]): 32 µg/mL; inhibition of growth at 5 µg/mL (NCI-H292 [29]): 22.9%; MIC (Enterococcus faecalis [30]): 16 µg/mL; MIC (Staphylococcus aureus [31]): 4 µg/mL; MIC (Staphylococcus [32]): 2 µg/mL
O=C1NC(=S)/C(=C/c2cccc(Br)c2)S1,32,8,16,< 7,8,25,8,11.1,26,14,42.4,16,< 7,16,4.67,29,16,-5.3,64,25,MIC (Staphylococcus aureus [19]): 4 µg/mL; zone of inhibition at 300 µg/disc (Staphylococcus aureus [20]): 28 mm; MIC (Staphylococcus aureus [21]): 8 µg/mL; inhibition of growth at 5 µg/mL (HEp-2 [22]): -1.04%; inhibition of growth at 2.5 µg/mL (HEp-2 [23]): -1.82%; zone of inhibition at 300 µg/disc (Escherichia coli): < 7 mm; MIC (Staphylococcus aureus [24]): 16 µg/mL; MIC (Staphylococcus aureus [25]): 16 µg/mL; MIC (Enterococcus faecalis [26]): 8 µg/mL; inhibition of growth at 10 µg/mL (HEp-2 [27]): 23.6%; MIC (Candida albicans [28]): 64 µg/mL; inhibition of growth at 5 µg/mL (NCI-H292 [29]): 22%; MIC (Enterococcus faecalis [30]): 16 µg/mL; MIC (Staphylococcus aureus [31]): 8 µg/mL; MIC (Staphylococcus [32]): 64 µg/mL
